# Test results taken from ChEMBL document CHEMBL4433205, “Dual Pharmacophores Explored via Structure-Activity Relationship (SAR) Matrix: Insights into Potent, Bifunctional Opioid Ligand Design” (J Med Chem, 2019).
# Activity calls are given as the source filed them.
# Tests used:
# Mu-type opioid receptor [1] = biological target: T1, Mu-type opioid receptor (Rattus norvegicus, UniProt P33535); experiment: (§1) Agonist activity at rat mu opioid receptor expressed in rat C6 cell membranes assessed as stimulation of [35S]GTPgammaS binding measured after 1 hr; type: functional
# In short: (§2)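 Membranes (10–20 μg protein/tube) from stably transfected cells incubated 1 h at 25°C in 50 mM Tris-HCl, 100 mM NaCl, 5 mM MgCl2, pH 7.4, with 0.1 nM [35S]-GTPγS, 30 μM GDP and varying test concentrations; filtration, scintillation counting.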
# [2] = biological target: T2, Kappa-type opioid receptor (Homo sapiens, UniProt P41145); experiment: Agonist activity at human kappa opioid receptor expressed in CHO cell membranes assessed as stimulation of [35S]GTPgammaS binding to G protein incubated for 1 hr relative to U69,593; type: functional
# [3] = biological target: Delta-type opioid receptor (Rattus norvegicus) (UniProt P33533); experiment: Agonist activity at rat delta opioid receptor expressed in rat C6 cell membranes assessed as stimulation of [35S]GTPgammaS binding incubated for 1 hr relative to DPDPE; type: functional
# [4] = biological target: T2, Kappa-type opioid receptor; experiment: Agonist activity at human kappa opioid receptor expressed in CHO cell membranes assessed as stimulation of [35S]GTPgammaS binding measured after 1 hr; type: functional
# [5] = biological target: T3, Delta-type opioid receptor (Rattus norvegicus, UniProt P33533); experiment: Displacement of [3H]diprenorphine from rat delta opioid receptor expressed in rat C6 cell membranes measured after 1 hr by liquid scintillation counting method
# Mus musculus [6] = experiment: Antinociceptive activity in C57BL/6 mouse assessed as increase in latency to tail withdrawal up to 10 mg/kg, ip administered at 30 mins interval measured during compound dosing by warm water tail withdrawal assay relative to control; type: functional
# In short: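 Male C57BL/6 mice, 20–30 g, 8–16 weeks. Saline ip, baseline latency 30 min later; then cumulative ip doses 1, 3.2, 10 mg/kg in 5% DMSO/saline at 30 min intervals, latency read 30 min after each. Tail tip (2–3 cm) in 50°C water, 20 s cutoff; expressed as % MPE (MPE = 20 s).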
# [7] = biological target: T2, Kappa-type opioid receptor; experiment: Displacement of [3H]diprenorphine from human kappa opioid receptor expressed in CHO cell membranes measured after 1 hr by liquid scintillation counting method
# In short: (§3)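 Competition with 0.2 nM [3H]-diprenorphine on membranes (20 μg protein/tube) from stably transfected cells in 50 mM Tris-HCl pH 7.4, 1 h at room temperature with shaking; GF/C filtration, three washes, scintillation counting. Nonspecific binding defined with 10 μM naloxone.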
# Mu-type opioid receptor [8] = biological target: T1, Mu-type opioid receptor; experiment: Displacement of [3H]diprenorphine from rat mu opioid receptor expressed in rat C6 cell membranes measured after 1 hr by liquid scintillation counting method; in short: as §3
# [9] = biological target: T3, Delta-type opioid receptor; experiment: Agonist activity at rat delta opioid receptor expressed in rat C6 cell membranes assessed as stimulation of [35S]GTPgammaS binding measured after 1 hr; type: functional
# Rattus norvegicus = species: Rattus norvegicus; experiment: Selectivity ratio of Ki for rat delta opioid receptor expressed in rat C6 cell membranes to Ki for rat mu opioid receptor expressed in rat C6 cell membranes; type: cell-based
# In short: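 Competition binding against 0.2 nM [3H]-diprenorphine, using C6 membranes expressing rat MOR or rat DOR (20 μg protein/tube). Run in 50 mM Tris-HCl pH 7.4, 1 h at room temperature with shaking, then filtration and scintillation counting. Nonspecific binding with 10 μM naloxone.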
# [10] = Lipophilicity, log P of the compound; type: physicochemical; settings: octanol/water
# [11] = biological target: Mu-type opioid receptor (Rattus norvegicus) (UniProt P33535); experiment: Agonist activity at rat mu opioid receptor expressed in rat C6 glioma cell membranes assessed as stimulation of [35S]GTPgammaS binding measured after 1 hr relative to DAMGO; type: functional
# Mus musculus [12] = experiment: Antinociceptive activity in C57BL/6 mouse assessed as increase in latency to tail withdrawal by measuring time of action at 10 mg/kg, ip administered as bolus dose by warm water tail withdrawal assay; type: functional
# In short: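 Male C57BL/6 mice; saline ip, baseline 30 min later, then single 10 mg/kg ip bolus in 5% DMSO/saline. Tail withdrawal in 50°C water (20 s cutoff) at 5, 15, 30 min and every 30 min until return to baseline; duration = time from dosing to baseline return, done only for fully active compounds.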
# [13] = biological target: Mu-type opioid receptor (Rattus norvegicus) (UniProt P33535); experiment: as §1; type: functional; in short: as §2
# T2 sequence (P41145 whole entry): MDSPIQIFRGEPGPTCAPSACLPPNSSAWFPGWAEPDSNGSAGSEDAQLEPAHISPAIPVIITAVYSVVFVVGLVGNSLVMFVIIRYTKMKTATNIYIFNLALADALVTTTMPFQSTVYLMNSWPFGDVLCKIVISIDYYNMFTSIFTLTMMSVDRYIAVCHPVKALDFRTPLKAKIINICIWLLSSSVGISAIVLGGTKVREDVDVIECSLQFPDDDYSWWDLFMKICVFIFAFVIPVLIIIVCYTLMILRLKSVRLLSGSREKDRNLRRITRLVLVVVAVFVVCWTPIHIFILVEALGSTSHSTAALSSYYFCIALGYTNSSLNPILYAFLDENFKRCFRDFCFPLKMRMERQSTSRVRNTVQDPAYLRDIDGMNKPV
# T3 sequence (P33533 whole entry): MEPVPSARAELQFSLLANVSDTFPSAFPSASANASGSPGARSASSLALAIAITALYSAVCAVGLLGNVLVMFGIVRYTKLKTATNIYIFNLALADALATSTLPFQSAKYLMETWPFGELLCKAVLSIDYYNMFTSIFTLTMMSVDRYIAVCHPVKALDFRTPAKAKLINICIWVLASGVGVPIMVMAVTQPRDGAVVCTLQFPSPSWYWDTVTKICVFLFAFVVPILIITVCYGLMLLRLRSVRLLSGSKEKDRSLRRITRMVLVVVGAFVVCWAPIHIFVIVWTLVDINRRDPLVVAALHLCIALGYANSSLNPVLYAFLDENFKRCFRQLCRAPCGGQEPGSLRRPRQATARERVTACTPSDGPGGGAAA
# Chain of Delta-type opioid receptor (Rattus norvegicus) (P33533 whole entry): as above
# Chain of Mu-type opioid receptor (Rattus norvegicus) (P33535 whole entry): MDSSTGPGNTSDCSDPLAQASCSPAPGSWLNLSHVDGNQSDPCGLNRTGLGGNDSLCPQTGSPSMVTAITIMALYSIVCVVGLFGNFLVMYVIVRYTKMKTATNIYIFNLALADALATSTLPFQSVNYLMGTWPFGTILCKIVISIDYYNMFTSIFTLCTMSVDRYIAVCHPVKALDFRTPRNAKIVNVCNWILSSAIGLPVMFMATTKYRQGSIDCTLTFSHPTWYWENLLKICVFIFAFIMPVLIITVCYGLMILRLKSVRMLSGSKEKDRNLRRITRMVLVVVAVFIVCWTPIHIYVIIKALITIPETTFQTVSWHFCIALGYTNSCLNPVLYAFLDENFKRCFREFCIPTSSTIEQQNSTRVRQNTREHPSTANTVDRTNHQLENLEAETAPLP
# T1 sequence (P33535 whole entry): as above
SMILES,EC50 (Mu-type opioid receptor [1]) [nM],Efficacy [2],Efficacy [3],EC50 ([4]; read-out: EC50) [nM],Ki [5] [nM],MPE (Mus musculus [6]),Ki [7] [nM],Ki (Mu-type opioid receptor [8]) [nM],EC50 ([9]; read-out: EC50) [nM],Ratio Ki (Rattus norvegicus),logP [10],Efficacy [11],Time (Mus musculus [12]) [min],EC50 ([4]; cho),EC50 ([9]; c6),Activity [13]
Cc1cc(O)cc(C)c1C[C@H](N)C(=O)N[C@@H]1CCN(S(C)(=O)=O)c2ccc(Cc3ccccc3)cc21.O=C(O)C(F)(F)F,0.23,60%,22%,121,0.41,100%,8,0.06,12,7,3.3,98%,60,,,
Cc1cc(O)cc(C)c1C[C@H](N)C(=O)N[C@@H]1CCNc2ccc(Cc3ccccc3)cc21.O=C(O)C(F)(F)F,,,,,,100%,,,,,3.8,,120,,,
Cc1cc(O)cc(C)c1C[C@H](N)C(=O)N[C@@H]1CCN(C(=O)c2ccccc2)c2ccc(Cc3ccc4ccccc4c3)cc21.O=C(O)C(F)(F)F,7.9,inactive,,,0.46,100%,160,0.26,,,,57%,150,Not Active,Not Active,
CC(=O)N1CC[C@@H](NC(=O)[C@@H](N)Cc2c(C)cc(O)cc2C)c2cc(CN3CCc4ccccc4C3)ccc21.O=C(O)C(F)(F)F,6,41%,inactive,190,0.89,100%,0.78,0.19,,5,3.2,96%,240,,Not Active,
Cc1cc(O)cc(C)c1C[C@H](N)C(=O)N[C@@H]1CCN(C(=O)C2CC2)c2ccc(CN3CCc4ccccc4C3)cc21.O=C(O)C(F)(F)F,0.52,inactive,inactive,,0.88,60%,40,0.12,,7,3.8,95%,,Not Active,Not Active,
CC(=O)N1CC[C@@H](NC(=O)[C@@H](N)Cc2c(C)cc(O)cc2C)c2cc(Cc3cnc4ccccc4c3)ccc21.O=C(O)C(F)(F)F,1.1,inactive,35%,,0.2,60%,53,0.15,5.8,1,3.2,76%,,Not Active,,
Cc1cc(O)cc(C)c1C[C@H](N)C(=O)N[C@@H]1CCN(C(=O)c2ccccc2)c2ccc(Cc3ccc4c(c3)OCCO4)cc21.O=C(O)C(F)(F)F,,60%,inactive,> 500,0.22,inactive,240,1.5,,0.2,4.4,inactive,,,Not Active,inactive
Cc1cc(O)cc(C)c1C[C@H](N)C(=O)N[C@@H]1CCN(S(C)(=O)=O)c2ccc(Cc3cc4ccccc4o3)cc21.O=C(O)C(F)(F)F,0.34,61%,inactive,> 500,1,inactive,8,0.05,,20,3.8,102%,,,Not Active,
Cc1cc(O)cc(C)c1C[C@H](N)C(=O)N[C@@H]1CCN(S(C)(=O)=O)c2ccc(Cc3ccc4ccccc4c3)cc21.O=C(O)C(F)(F)F,0.23,inactive,inactive,,0.95,inactive,27,0.04,,24,4.4,102%,,Not Active,Not Active,
CC(=O)N1CC[C@@H](NC(=O)[C@@H](N)Cc2c(C)cc(O)cc2C)c2cc(Cc3ccc4c(c3)OCCO4)ccc21.O=C(O)C(F)(F)F,13,inactive,inactive,,0.83,75%,142,0.38,,2,3.1,45%,,Not Active,Not Active,
Cc1cc(O)cc(C)c1C[C@H](N)C(=O)N[C@@H]1CCN(C(=O)C2CC2)c2ccc(Cc3ccc4c(c3)OCCO4)cc21.O=C(O)C(F)(F)F,6,inactive,inactive,,0.19,inactive,412,0.28,,0.7,3.7,36%,,Not Active,Not Active,
Cc1cc(O)cc(C)c1C[C@H](N)C(=O)N[C@@H]1CCN(C(=O)c2ccccc2)c2ccc(Cc3cc4ccccc4o3)cc21.O=C(O)C(F)(F)F,12,inactive,inactive,,0.64,inactive,100,0.35,,2,5.2,58 to 64%,,Not Active,Not Active,
Cc1cc(O)cc(C)c1C[C@H](N)C(=O)N[C@@H]1CCN(S(C)(=O)=O)c2ccc(Cc3ccc4c(c3)OCCO4)cc21.O=C(O)C(F)(F)F,9,39%,inactive,> 500,1.5,70%,46,0.07,,21,3,47%,,,Not Active,
